Results collected from several papers.
Compare with care: the assays were run in different laboratories.
Target: STE20-like serine/threonine-protein kinase (SLK, Homo sapiens, UniProt Q9H2G2)

CCCCC(=O)Nc1ccc(-c2ccc3ncn(CCC)c(=O)c3c2)cn1 — remaining binding (binding; competition with immobilised ligand; 0.5 µM): 100%
C[C@]1(O)CCCN(c2nc(Nc3ccc(S(=O)(=O)N[C@H]4CC[C@H](CN5CCN(c6ccc(C7CCC(=O)NC7=O)cc6F)CC5)CC4)cc3Cl)ncc2C(F)(F)F)C1 (some centres unmarked) — remaining binding (binding; competition with immobilised ligand; 1 µM): 100%
C#Cc1cc(-c2cc(Nc3nc(N[C@@H](C)c4ccc(F)cn4)ncc3Cl)n[nH]2)ccc1C=O — inhibition (enzyme activity; inhibitor; 0.2 µM): 54.5%
C=CC(=O)N1CCC([C@@H]2CCNc3c(C(N)=O)c(-c4ccc(Oc5ccccc5)cc4)nn32)CC1 — inhibition (enzyme activity; inhibitor; 1 µM): 0%
C[C@H]1CC[C@H](n2c3cnccc3c3cnc(Nc4ccc5c(n4)CCN(C(=O)CO)C5)nc32)CC1 — remaining binding (binding; competition with immobilised ligand; 1 µM): 78%
CNS(=O)(=O)c1ccc(Nc2ncc(C(F)(F)F)c(N3CCC[C@](C)(O)C3)n2)c(C)c1 — remaining binding (binding; competition with immobilised ligand; 1 µM): 96%
CN1CCN(C(=O)c2ccc(NC(=O)Nc3ccc(N(C)c4ccnc(Nc5ccc(CS(C)(=O)=O)cc5)n4)cc3)cc2)CC1 — remaining binding (binding; competition with immobilised ligand; 1 µM): 8.9%
CC#CC(=O)N1CCC[C@H]1c1nc(-c2ccc(C(=O)Nc3ccccn3)cc2)c2c(N)nccn12 — inhibition (enzyme activity; inhibitor; 1 µM): 0%
